NPY2 pot ag = NPY-Y2 potentiators or agonists, primary screen, cell-based. Neuropeptide Y receptor type 2 (Homo sapiens), P49146. cells expressing NPY-Y2, potentiator/agonist read-out. activation, % at 3.6 µM. 220,000 tested, 0.45% active. AID 1359, 2008; in the data active = activation above about 27%;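 also: cells stimulated with NPY near EC25 plus isoproterenol at EC100; 0% = vehicle plus submaximal agonist and 100% = vehicle plus saturating agonist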
NPY-Y2 antag = NPY-Y2 receptor antagonists, primary screen, cell-based | inhibition, % at 2.7 µM | 140,000 tested, 0.99% active | NPY-Y2 expressing cells, antagonist mode | Neuropeptide Y receptor type 2 (Homo sapiens), P49146; in the data active = inhibition above about 17%;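 also: 0% = vehicle with agonist challenge and 100% = reference antagonist with challenge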
S1P4 antagonist = S1P4 receptor antagonists, primary screen, cell-based; S1P4-expressing cells, antagonist mode, reporter read-out; 220,000 tested, 0.26% active; inhibition, % at 4.98 µM; Sphingosine 1-phosphate receptor 4 (Homo sapiens), O95977; in the data active = inhibition above about 29%;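 also: 0% = wells stimulated with agonist and 100% = vehicle wells without agonist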
S1P4 agonist = S1P4 receptor agonists, primary screen, cell-based; AID 1509, 2009; activation, % at 4.98 µM; S1P4-expressing cell line, agonist reporter assay; Sphingosine 1-phosphate receptor 4 (Homo sapiens), O95977; 220,000 tested, 0.35% active; in the data active = activation above about 11%;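 also: 0% = DMSO vehicle and 100% = reference agonist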
NPY-Y1 antag = NPY-Y1 receptor antagonists, primary screen, cell-based | inhibition, % at 3.6 µM | 200,000 tested, 1% active | HEK293-CNG Y1 cells, membrane potential fluorescence; NPY at EC95, then isoproterenol | AID 1040, 2008;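 active = inhibition above the campaign mean inhibition of all tested compounds plus 3 SD, cut at about 20% in these data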;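 also: 0% = DMSO wells given NPY plus isoproterenol and 100% = isoproterenol alone without NPY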
Target sequence (P25929 whole entry, looked up): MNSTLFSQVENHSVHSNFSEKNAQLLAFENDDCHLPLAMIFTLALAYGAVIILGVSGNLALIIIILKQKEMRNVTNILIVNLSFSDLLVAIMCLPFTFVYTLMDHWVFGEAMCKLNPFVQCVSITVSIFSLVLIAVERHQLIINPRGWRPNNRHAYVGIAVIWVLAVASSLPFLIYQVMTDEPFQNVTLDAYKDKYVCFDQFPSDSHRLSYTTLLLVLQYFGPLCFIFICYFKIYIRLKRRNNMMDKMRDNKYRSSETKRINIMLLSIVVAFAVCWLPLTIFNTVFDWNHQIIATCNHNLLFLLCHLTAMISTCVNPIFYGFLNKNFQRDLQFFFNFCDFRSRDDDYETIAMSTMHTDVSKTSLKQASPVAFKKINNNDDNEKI
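Material: Y1- and CNG-channel-expressing HEK293 cells / Probe or stimulus: NPY 25 nM then isoproterenol 1 µM plus Ro 20-1724 25 µM / Doses: 3.6 µM single dose, DMSO 0.4% / Schedule: compound incubation 1 h at room temperature, readout 45 min post-stimulation / Signal: membrane potential fluorescence / Benchmarks: isoproterenol-only wells as full block versus NPY-plus-isoproterenol wells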
NPY-Y1 PAM-ag = NPY-Y1 receptor potentiators or agonists, primary screen, cell-based; Neuropeptide Y receptor type 1 (Homo sapiens), P25929; NPY-Y1 expressing cells, potentiator/agonist activation; activation, % at 3.6 µM; 220,000 tested, 0.37% active; AID 1304, 2008; in the data active = activation above about 33%, passing the limit was not always enough;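 also: cells stimulated with NPY at EC10 then isoproterenol at EC100; 0% = low agonist plus stimulus and 100% = saturating agonist plus stimulus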
S1P4 agonist cf = S1P4 receptor agonists, retest, confirmation, cell-based, high throughput. shares compounds with S1P4 agonist. S1P4 agonist cell-based reporter assay. activation, % at 4.98 µM. 740 tested, 7% active; in the data active = activation above about 12%;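 also: 0% = vehicle and 100% = full reference agonist response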
S1P1 agonist = S1P1 receptor agonists, human, counter-screen for S1P4 agonist project, cell-based; shares compounds with S1P4 agonist; S1P1 agonist cell-based assay, activation; activation, % at 4.98 µM; 740 tested, 4% active; AID 1563, 2009; in the data active = activation above about 21%;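 also: 0% = vehicle wells and 100% = reference agonist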
* marks the source's active call; other numbers are inactive results; / = no result shown. In the library only some 2.4% were active in any assay of this set; here they are far more common.

SMILES	NPY2 pot ag	NPY-Y2 antag	S1P4 antagonist	S1P4 agonist	NPY-Y1 antag	NPY-Y1 PAM-ag	S1P4 agonist cf	S1P1 agonist
Cc1ccnc(NC(=O)CCC(=O)N(CC(=O)NC2CCCCC2)Cc2cccs2)c1	-9.4	/	7.8	-2.0	-1.3	15.9	/	/
CC(=O)Nc1ccc(S(=O)(=O)N2c3ccccc3NC(=O)CC2C)c(Cl)c1 (configuration not stated)	8.9	/	-2.6	-0.4	/	-0.8	/	/
O=C(O)c1cccc(-n2cccc2/C=C/[N+](=O)[O-])c1	9.0	/	-3.4	1.0	/	20.5	/	/
Cc1ccc2[nH]c(=O)c(CN(C)C(=O)c3cccs3)cc2c1	6.7	/	-10.7	21.6*	-0.8	9.7	-2.8	-6.8
Cn1cccc1C(=O)NC(=O)COC(=O)CNC(=O)CNC(=O)c1ccc(Cl)cc1Cl	-8.7	/	-3.5	22.0*	-4.9	-2.3	-2.3	7.6
CCc1ccc(/C(C)=N/NC(=O)c2ccccn2)cc1	-8.2	/	5.6	12.0*	2.0	9.5	-3.1	-5.7
COc1cc(C(=O)NCC(=O)N/N=C/c2ccc(OC(=O)c3ccco3)cc2)cc(OC)c1OC	5.7	/	9.6	21.0*	-5.8	5.9	-1.7	-10.7
O=C(NN1CCOCC1)c1ccc(S(=O)(=O)N2CCCCC2)cc1	14.0	/	-6.6	-0.6	-1.4	-17.8	/	/
CCCCC(CC(O)COCC(C)C)C(=O)NN (configuration not stated)	-12.9	/	-19.4	41.7*	1.8	8.0	-1.9	4.0
N#C/C(=N\Nc1cccc([N+](=O)[O-])c1)C(=O)c1ccc(Br)cc1	12.2	/	23.4	-1.1	5.4	-3.1	/	/
CCn1nc(C)cc1C(=O)N1CCCC(CCC(=O)NCc2ccccc2F)C1 (configuration not stated)	3.6	/	-15.4	0.2	-1.5	-14.7	/	/
CN1C(=O)OC2(C)CCc3ccccc3C12C (configuration not stated)	10.4	-3.2	-16.0	21.7*	1.2	-9.3	-1.4	-2.0
O=C(CSc1ccc(F)cc1)NCCSc1ccccc1	-15.6	/	-7.1	11.4*	7.2	-7.3	-1.9	-2.9
O=C(NCCOCc1ccccc1)C(c1ccccc1)c1ccccc1	-6.2	/	4.2	-0.7	14.5	-9.8	/	/
CNC(=O)COc1ncnc2scc(-c3ccc(F)cc3)c12	3.6	/	-1.7	-3.7	-2.1	-13.6	/	/
Cc1ccc(NC(=O)C2CCCN2C(=O)Oc2ccccc2)cc1 (configuration not stated)	10.1	0.3	-9.7	13.7*	-1.4	6.6	-1.6	-13.0
CCN(CC(=O)Nc1cc(C)nn1-c1nc(C)cc(C)n1)Cc1ccccc1	-0.9	4.7	0.7	194.8*	9.5	17.6	-1.8	1.3
Cn1c(=NC(=O)c2ccccc2[N+](=O)[O-])sc2cccc(F)c21	-10.8	/	2.9	11.2*	/	11.1	-2.7	1.2
Cn1c(NC(=O)CC(C)(C)C)cc(=O)n(C)c1=O	-8.0	0.3	-0.8	45.5*	1.7	-3.2	-1.5	-2.5
COc1nc(OC)nc(N2CCC(NC(=O)C(Cc3cccc(OC)c3OC)NC(C)=O)CC2)n1 (configuration not stated)	-7.2	/	-4.6	0.6	/	7.5	/	/
CCCn1c(-c2cccs2)nc2ccccc21	-6.8	3.2	-7.1	-0.2	-3.8	-14.2	/	/
Cc1cc(C)n(-c2ccc(C(=O)Nc3sccc3C(N)=O)cc2)n1	-3.3	3.4	-24.9	11.7*	-4.9	-16.6	20.8*	-7.4
CN(C)c1ccc(N2C(=O)CC(Sc3ccccc3C(=O)O)C2=O)cc1 (configuration not stated)	1.2	3.7	-0.7	11.4*	0.5	-4.2	-1.3	-6.7
Cc1c(C)c2cc(Cl)c(O)c(CN3CCN(C)CC3)c2oc1=O	-3.5	1.1	-2.5	15.3*	-2.0	27.1	-1.4	-5.0
Cn1cc(CNC(=O)CC2C(=O)NCCN2CC(C)(C)C)cn1 (configuration not stated)	8.1	/	5.4	0.4	5.9	-10.2	/	/
SMILES	NPY2 pot ag	NPY-Y2 antag	S1P4 antagonist	S1P4 agonist	NPY-Y1 antag	NPY-Y1 PAM-ag	S1P4 agonist cf	S1P1 agonist
Cc1nc(-c2ccncc2)sc1C(=O)Nc1ccc(Br)cc1	-6.9	/	3.6	19.9*	5.1	-8.7	-0.6	-8.4
CC1CCCCC1NCC(=O)NCc1ccc(F)cc1 (configuration not stated)	-12.7	/	-2.4	0.5	5.3	-22.3	/	/
Cc1cc(OC(=O)CNC(=O)OC(C)(C)C)c2c(C)cc(=O)oc2c1	3.9	6.7	-14.4	48.1*	5.0	-3.3	-2.1	-7.1
CC(C)(C)CC(C)(C)NCC(O)COc1ccc2c(c1)CCC2 (configuration not stated)	-5.8	16.5	-10.3	-0.4	3.2	14.2	/	/
CC(C)C(c1nnnn1Cc1ccccc1)N(Cc1ccco1)Cc1cccs1 (configuration not stated)	6.3	3.9	-4.3	-0.8	-0.6	4.7	/	/
O=C(Nc1ccc(Br)cc1)c1csc(-c2ccncc2)n1	-14.7	/	10.1	19.1*	7.3	-5.9	-1.9	-3.1
CCN(CC)c1ccc2c(C)c(-c3ccc(N)cc3)c(=O)oc2c1	9.1	0.2	-2.7	3.7	-0.7	21.6	/	/
O=C(CCCN1C(=O)/C(=C/c2ccccc2Cl)SC1=S)NNC(=O)c1ccccc1	-12.6	13.5	-3.7	18.3*	0.5	10.3	-2.7	-0.9
O=S(=O)(Oc1ccc(Cl)cc1)c1cccc2cccnc12	13.0	/	9.1	1.1	/	7.0	/	/
Cc1[nH][nH]c(=O)c1C(c1ccccc1[N+](=O)[O-])C(C#N)C#N (configuration not stated)	11.7	/	2.4	0.9	4.0	0.3	/	/
COC(=O)C1=C(SC)N(c2ccccc2)C(c2ccccc2)CC1=O (configuration not stated)	6.2	2.2	-18.7	-0.6	5.7	13.2	/	/
CCOc1ccc(S(=O)(=O)n2c(C)nc3ccccc32)cc1	-11.8	5.2	-3.8	14.4*	9.1	5.2	-1.5	-7.2
Cc1cc(NC(=O)CSc2nc(=O)cc(N)n2-c2ccc(Cl)cc2)no1	-6.4	/	-13.2	1.4	-4.7	12.6	/	/
O=C(CSc1ccc(-c2cccs2)nn1)Nc1ccccc1	3.0	/	-28.1	34.6*	2.8	-2.0	0.0	-4.9
O=C1COc2ccc(C(=O)COC(=O)CNC(=O)C3CCCCC3)cc2N1	5.1	/	9.9	0.7	-4.3	19.5	/	/
Cc1cc(N2CCC(C(=O)NC3CC3)CC2)nc(-c2ccccc2)n1	-11.0	1.1	-15.6	0.8	5.7	-34.0	/	/
S=c1nc(C23CC4CC(CC(C4)C2)C3)[nH][nH]1	22.8	/	-1.6	0.8	/	9.8	/	/

Screens (PubChem)
